Assays:
[1] = target: GFP-Sc-Dyn AAA4 E/Q (E2819Q) (Saccharomyces cerevisiae, UniProt P36022, E2819Q); test: NADH-coupled steady-state ATPase assay, GFP-Sc-Dyn AAA4 E/Q mutant; assay type: biochemical, S. cerevisiae
[2] = target: GFP-Sc-Dyn AAA4 E/Q (E2819Q); test: as above; assay type: biochemical, S. cerevisiae; details: 1 mM MgATP, n=3
Sc-DynGST = Sc-DynGST (Saccharomyces cerevisiae, UniProt P36022); test: Single-molecule motility assay; assay type: biochemical, S. cerevisiae
Xl-katanin = Xl-katanin (Xenopus laevis, UniProt Q9PUL2); test: NADH-coupled steady-state ATPase assay, Xl-katanin; assay type: biochemical, X. laevis
Chain of Xl-katanin (Q9PUL2 whole entry): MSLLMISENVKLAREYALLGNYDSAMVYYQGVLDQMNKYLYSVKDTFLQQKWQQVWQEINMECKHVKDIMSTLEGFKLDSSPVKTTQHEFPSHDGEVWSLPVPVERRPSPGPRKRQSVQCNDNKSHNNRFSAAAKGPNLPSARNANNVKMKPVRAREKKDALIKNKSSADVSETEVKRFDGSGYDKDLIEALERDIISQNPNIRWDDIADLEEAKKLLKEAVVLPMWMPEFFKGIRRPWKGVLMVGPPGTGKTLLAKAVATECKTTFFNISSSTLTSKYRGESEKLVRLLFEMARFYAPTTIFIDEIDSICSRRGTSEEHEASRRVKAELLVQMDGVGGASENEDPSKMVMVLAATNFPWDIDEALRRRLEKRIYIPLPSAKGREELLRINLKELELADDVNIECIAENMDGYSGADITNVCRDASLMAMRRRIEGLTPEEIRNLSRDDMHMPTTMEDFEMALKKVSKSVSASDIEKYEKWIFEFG
Method in brief: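 Recombinant Xl-katanin (50 nM; E. coli, MBP-trap, MonoQ and gel filtration) in 25 mM K-HEPES pH 7.5, 70 mM KCl, 20 mM (NH4)2SO4, 5 mM MgCl2, 2.5 mM DTT, 0.01% Triton X-100 plus NADH-coupled regeneration mix. After 10 min RT preincubation with test compound, MgATP started the reaction. The fluorescence decrease rate (340/440 nm) was converted to ATPase rate using an ADP standard curve.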

Hs-FIGL1 = target: T1, Hs-FIGL1 (Homo sapiens, UniProt Q6PIW4); test: NADH-coupled steady-state ATPase assay, Hs-FIGL1; assay type: biochemical, H. sapiens
T1 sequence (Q6PIW4 288-674): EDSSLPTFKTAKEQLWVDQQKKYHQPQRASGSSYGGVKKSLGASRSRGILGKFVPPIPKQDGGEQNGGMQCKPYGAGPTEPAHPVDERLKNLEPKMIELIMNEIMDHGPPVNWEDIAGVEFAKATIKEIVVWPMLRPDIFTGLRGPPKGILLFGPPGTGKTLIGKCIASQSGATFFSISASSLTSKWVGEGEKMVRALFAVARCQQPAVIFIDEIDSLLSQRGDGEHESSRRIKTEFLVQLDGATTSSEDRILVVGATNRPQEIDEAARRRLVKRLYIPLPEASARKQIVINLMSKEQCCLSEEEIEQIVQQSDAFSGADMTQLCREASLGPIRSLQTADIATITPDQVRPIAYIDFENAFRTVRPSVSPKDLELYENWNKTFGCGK
Method in brief: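 Recombinant Hs-FIGL1 (50 nM; E. coli-expressed) in 25 mM Na-MES pH 6.5, 70 mM KOAc, 20 mM (NH4)2SO4, 5 mM Mg(OAc)2, 1 mM TCEP, 0.01% Triton X-100, with NADH/PEP/pyruvate kinase/lactate dehydrogenase coupling system. Protein preincubated 10 min at RT with test compound, then MgATP added. NADH fluorescence (ex 340, em 440 nm) slope converted to ATPase rate with an ADP standard curve.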

Hs-dynein 1 = Hs-dynein 1 (Homo sapiens, UniProt Q14204); test: Radioactive ATPase assay, microtubule-stimulated ATPase activity of Hs-dynein 1; assay type: biochemical
Method in brief: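 Radioactive ATPase assay with Hs-dynein 1 (His6, aa 1320–4646; 30 nM) in the presence of microtubules. Reaction time was 45 min, and rates with test compound were normalised to DMSO control.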

Mm-VCP/p97 = Mm-VCP/p97 (Mus musculus, UniProt Q01853); test: NADH-coupled steady-state ATPase assay, Mm-VCP/p97; assay type: biochemical, M. musculus
Chain of Mm-VCP/p97 (Q01853 whole entry): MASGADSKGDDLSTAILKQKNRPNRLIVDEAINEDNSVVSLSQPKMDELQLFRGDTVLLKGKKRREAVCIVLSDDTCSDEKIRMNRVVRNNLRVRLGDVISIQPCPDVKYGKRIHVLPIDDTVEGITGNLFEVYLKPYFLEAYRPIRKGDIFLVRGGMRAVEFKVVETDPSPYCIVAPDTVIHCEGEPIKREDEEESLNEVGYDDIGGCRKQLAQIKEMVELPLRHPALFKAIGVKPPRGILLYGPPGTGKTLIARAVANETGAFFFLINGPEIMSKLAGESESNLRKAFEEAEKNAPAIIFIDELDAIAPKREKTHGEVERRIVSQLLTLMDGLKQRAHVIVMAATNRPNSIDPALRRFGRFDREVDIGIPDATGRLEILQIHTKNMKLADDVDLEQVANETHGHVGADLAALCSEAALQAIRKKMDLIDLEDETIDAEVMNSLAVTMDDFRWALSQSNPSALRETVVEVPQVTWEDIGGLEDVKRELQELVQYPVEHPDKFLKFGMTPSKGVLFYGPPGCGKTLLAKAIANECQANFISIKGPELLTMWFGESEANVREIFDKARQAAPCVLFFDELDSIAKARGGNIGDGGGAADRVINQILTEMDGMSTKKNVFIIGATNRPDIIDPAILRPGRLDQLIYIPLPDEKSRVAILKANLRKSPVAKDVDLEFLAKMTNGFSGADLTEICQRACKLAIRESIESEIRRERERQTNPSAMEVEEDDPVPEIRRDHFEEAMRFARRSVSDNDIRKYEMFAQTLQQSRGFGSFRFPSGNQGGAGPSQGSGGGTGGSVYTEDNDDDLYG

[3] = target: GFP-Sc-Dyn AAA1 E/Q (E1849Q) (Saccharomyces cerevisiae, UniProt P36022, E1849Q); test: Microscale thermophoresis; assay type: binding, S. cerevisiae
Chain of GFP-Sc-Dyn AAA1 E/Q (E1849Q) (P36022 1219-4092 E1849Q): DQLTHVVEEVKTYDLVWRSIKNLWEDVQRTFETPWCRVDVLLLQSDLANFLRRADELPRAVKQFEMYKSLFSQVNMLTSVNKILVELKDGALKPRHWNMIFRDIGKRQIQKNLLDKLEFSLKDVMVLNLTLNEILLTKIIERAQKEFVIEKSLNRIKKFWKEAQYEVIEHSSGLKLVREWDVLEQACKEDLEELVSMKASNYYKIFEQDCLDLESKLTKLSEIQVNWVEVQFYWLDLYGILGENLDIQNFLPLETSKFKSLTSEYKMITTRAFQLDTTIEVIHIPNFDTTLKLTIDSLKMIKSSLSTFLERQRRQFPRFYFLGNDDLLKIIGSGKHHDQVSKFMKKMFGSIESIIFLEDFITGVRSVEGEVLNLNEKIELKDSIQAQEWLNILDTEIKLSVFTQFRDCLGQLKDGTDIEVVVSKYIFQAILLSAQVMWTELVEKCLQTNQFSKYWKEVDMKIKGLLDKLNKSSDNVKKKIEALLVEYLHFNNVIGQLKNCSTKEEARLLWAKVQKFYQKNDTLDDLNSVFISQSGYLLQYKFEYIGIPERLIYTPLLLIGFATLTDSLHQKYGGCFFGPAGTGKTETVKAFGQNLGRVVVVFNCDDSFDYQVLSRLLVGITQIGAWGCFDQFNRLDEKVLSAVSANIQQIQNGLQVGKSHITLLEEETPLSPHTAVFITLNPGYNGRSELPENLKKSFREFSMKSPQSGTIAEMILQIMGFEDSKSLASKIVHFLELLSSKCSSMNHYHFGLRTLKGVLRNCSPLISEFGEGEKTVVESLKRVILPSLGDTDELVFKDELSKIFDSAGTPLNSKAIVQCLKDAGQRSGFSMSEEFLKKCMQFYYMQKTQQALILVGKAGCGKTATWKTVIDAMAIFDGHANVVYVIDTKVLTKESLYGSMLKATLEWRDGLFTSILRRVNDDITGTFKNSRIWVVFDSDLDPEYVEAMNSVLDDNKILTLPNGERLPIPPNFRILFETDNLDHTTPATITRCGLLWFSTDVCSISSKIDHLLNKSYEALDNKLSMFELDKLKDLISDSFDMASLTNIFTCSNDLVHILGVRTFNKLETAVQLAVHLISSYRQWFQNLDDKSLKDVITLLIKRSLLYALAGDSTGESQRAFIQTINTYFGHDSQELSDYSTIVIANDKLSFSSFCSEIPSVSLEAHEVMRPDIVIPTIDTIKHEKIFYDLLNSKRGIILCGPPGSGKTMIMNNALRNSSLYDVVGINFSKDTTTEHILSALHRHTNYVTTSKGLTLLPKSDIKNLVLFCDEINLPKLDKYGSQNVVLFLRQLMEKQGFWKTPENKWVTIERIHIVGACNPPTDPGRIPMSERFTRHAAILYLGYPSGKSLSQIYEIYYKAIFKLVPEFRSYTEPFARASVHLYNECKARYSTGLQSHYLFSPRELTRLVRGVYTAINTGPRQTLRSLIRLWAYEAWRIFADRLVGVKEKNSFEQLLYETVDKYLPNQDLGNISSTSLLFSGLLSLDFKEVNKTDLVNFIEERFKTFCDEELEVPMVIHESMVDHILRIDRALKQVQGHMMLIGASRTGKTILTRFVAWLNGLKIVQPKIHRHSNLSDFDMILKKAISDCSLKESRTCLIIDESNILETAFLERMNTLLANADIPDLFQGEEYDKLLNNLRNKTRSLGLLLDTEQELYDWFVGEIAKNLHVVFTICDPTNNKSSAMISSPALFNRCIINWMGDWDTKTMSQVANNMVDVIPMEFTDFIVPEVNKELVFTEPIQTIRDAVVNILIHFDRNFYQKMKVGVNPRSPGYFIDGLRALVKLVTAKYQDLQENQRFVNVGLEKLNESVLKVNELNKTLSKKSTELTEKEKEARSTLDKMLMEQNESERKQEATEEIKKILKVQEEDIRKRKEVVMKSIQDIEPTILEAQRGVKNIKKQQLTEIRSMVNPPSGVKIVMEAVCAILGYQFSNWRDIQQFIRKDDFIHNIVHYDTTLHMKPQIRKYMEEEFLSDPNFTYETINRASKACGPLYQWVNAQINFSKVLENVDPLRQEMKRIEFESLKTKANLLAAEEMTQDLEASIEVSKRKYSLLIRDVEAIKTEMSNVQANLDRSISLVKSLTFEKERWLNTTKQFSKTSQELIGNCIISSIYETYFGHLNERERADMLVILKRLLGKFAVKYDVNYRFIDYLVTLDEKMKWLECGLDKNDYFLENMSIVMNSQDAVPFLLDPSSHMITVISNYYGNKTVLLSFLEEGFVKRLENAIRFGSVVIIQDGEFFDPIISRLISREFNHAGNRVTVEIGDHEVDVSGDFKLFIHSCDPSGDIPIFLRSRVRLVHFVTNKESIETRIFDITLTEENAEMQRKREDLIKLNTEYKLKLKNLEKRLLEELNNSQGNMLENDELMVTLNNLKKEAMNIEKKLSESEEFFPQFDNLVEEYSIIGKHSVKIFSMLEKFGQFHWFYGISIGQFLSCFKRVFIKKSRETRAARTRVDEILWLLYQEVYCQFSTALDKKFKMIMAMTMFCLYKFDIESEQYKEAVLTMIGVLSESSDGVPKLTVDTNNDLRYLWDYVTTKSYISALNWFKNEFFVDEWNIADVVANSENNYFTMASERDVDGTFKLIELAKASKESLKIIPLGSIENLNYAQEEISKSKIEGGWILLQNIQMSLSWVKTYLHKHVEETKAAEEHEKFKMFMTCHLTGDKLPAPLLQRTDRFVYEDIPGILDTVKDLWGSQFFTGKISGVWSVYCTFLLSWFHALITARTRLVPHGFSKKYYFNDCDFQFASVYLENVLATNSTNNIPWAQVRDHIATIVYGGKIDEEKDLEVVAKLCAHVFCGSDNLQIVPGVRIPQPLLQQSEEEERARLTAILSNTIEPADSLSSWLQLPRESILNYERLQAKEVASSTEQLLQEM

[4] = single-molecule, 0-50 μM compound

Chain of Sc-DynGST (P36022 1219-4092 limits assumed): as the sequence (P36022 1219-4092 E1849Q) above, with Q631E counted along it
Chain of GFP-Sc-Dyn AAA4 E/Q (E2819Q) (Saccharomyces cerevisiae, UniProt P36022, E2819Q) (P36022 1219-4092 E2819Q): as the sequence (P36022 1219-4092 E1849Q) above, with Q631E, E1601Q counted along it

In the case of `N#Cc1c(C2(c3ccc(Cl)cc3)CC2)nn2c(=O)c(Oc3cccc(Br)c3)c[nH]c12` [compound 20, 6-(3-bromophenoxy)-2-[1-(4-chlorophenyl)cyclopropyl]-7-oxo-4H-pyrazolo[1,5-a]pyrimidine-3-carbonitrile], the IC50 [1] is reported as 2.9 ± 0.3 µM, the “IC50 fold lower than that of GFP-Sc-Dyn, AAA4 E/Q mutant” value [2] is reported as ~ 5 fold and the EC50 (Sc-DynGST) is reported as 12.7 ± 2.5 µM. For the same compound, the “Pausing during processive runs (in words)” value (Sc-DynGST; single-molecule) was “no significant pausing”, the “Effect on dynein processivity (run length) (in words)” value (Sc-DynGST; [4]) was “little to no effect” and the “Effect on dynein velocity (in words)” value (Sc-DynGST; [4]) was “little to no effect”. For the same compound, the “Reduction of ATPase activity, Xl-katanin” value (Xl-katanin; 20 μM, 1 mM MgATP) was < 25%, the “Percent steady-state ATPase activity, Xl-katanin” value (Xl-katanin; compound 20 μM, mean ± SD, n=3) was 76 ± 9.0% and the “Percent steady-state ATPase activity, Hs-FIGL” value (Hs-FIGL1; compound 20 μM, mean ± SD, n=3) was 15 ± 11%. For the same compound, the inhibition at 20 µM (Hs-FIGL1; read-out: Inhibition of ATPase activity, Hs-FIGL1) was ~85%, the IC50 (Hs-dynein 1) was ~10 µM and the “Reduction of ATPase activity, Mm-VCP” value (Mm-VCP/p97; 20 μM, 1 mM MgATP) was < 25%. For the same compound, the “Percent steady-state ATPase activity, Mm-p97” value (Mm-VCP/p97; compound 20 μM, mean ± SD, n=3) was 99 ± 7.9%, the EC50 [3] was 73 ± 114 µM and the “Hill slope, binding to AAA1 E/Q mutant (MST)” value ([3]; mean ± 95% CI, n=4) was 1.3 ± 0.9.

Source: publication PMC8542630 (Cell chemical biology, 2021)
